Holding throughout (type): functional
Experiment [1] concerns Escherichia coli. Kind of experiment: Antibacterial activity against ampicillin tetracyclin streptomycin kanamycin-resistant Escherichia coli isolate V32-1 carrying qnrB19 gene. In short, it runs like this: (§1)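 MICs determined by broth microdilution following CLSI guidelines, with E. coli ATCC 25922 as quality-control strain in every run. Disk diffusion susceptibility was also performed per CLSI.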

Experiment [2] has as its system Escherichia coli. The experiment is described as follows: Antibacterial activity against tetracycline trimethoprim sulfamethoxazole kanamycin-resistant Escherichia coli isolate C14-9 carrying qnrB19 gene. The method, boiled down:
as §1

Experiment [3] has as its system Escherichia coli. The experiment is described as follows: Antibacterial activity against ampicillin sulfamethoxazole streptomycin kanamycin-resistant Escherichia coli isolate V6-9 carrying qnrB19 gene. The method, boiled down: as §1
The test system of experiment [4] is Escherichia coli. Kind of experiment: Antibacterial activity against Escherichia coli HB101. In short, it runs like this: as §1
The subject of experiment [5] is Escherichia coli. The experiment is described as follows: Antibacterial activity against tetracycline sulfamethoxazole streptomycin kanamycin-resistant Escherichia coli isolate M66-6 carrying qnrB19 gene. The method, boiled down: as §1
The subject of experiment [6] is Escherichia coli. The experiment is described as follows: Antibacterial activity against ampicillin tetracycline trimethoprim sulfamethoxazole streptomycin-resistant Escherichia coli isolate Y6-7 carrying qnrB19 gene. The method, boiled down: as §1

Three compounds from ChEMBL document CHEMBL1240376, “Characterization of small ColE-like plasmids mediating widespread dissemination of the qnrB19 gene in commensal enterobacteria” (2010) can be followed below.

Each structure is given as a SMILES string. Converted amounts (≈) assume the structure as drawn.

`CCn1cc(C(=O)O)c(=O)c2cc(F)c(N3CCNCC3)cc21` [NORFLOXACIN]: the MIC in experiment [1] is 0.25 µg/mL (≈ 0.783 µM); in experiment [2] it was 0.5 µg/mL (≈ 1.57 µM); in experiment [3], 0.5 µg/mL (≈ 1.57 µM); in experiment [4] it was 0.003 µg/mL (≈ 0.00939 µM); in experiment [5] it was 0.25 µg/mL (≈ 0.783 µM); in experiment [6], 0.25 µg/mL (≈ 0.783 µM).
As for `C[C@H]1COc2c(N3CCN(C)CC3)c(F)cc3c(=O)c(C(=O)O)cn1c23.C[C@H]1COc2c(N3CCN(C)CC3)c(F)cc3c(=O)c(C(=O)O)cn1c23.O` [LEVOFLOXACIN], the MIC was determined as 0.25 µg/mL in experiment [1], 0.25 µg/mL in experiment [2], 0.25 µg/mL in experiment [3] and 0.0075 µg/mL in experiment [4].
`CCn1cc(C(=O)O)c(=O)c2ccc(C)nc21` [NALIDIXIC ACID]: the minimum inhibitory concentration (MIC) in experiment [1] was 32 µg/mL (≈ 138 µM); in experiment [2] it was 32 µg/mL (≈ 138 µM); in experiment [3] it was 32 µg/mL (≈ 138 µM); in experiment [4] it was 4 µg/mL (≈ 17.2 µM); in experiment [5], 16 µg/mL (≈ 68.9 µM); in experiment [6] it was 16 µg/mL (≈ 68.9 µM).
